# Compound activity (PubChem)
# An excerpt weighted towards active compounds, which were near 3.1% of everything screened.
# PAX8 inh HTS: PAX8 transcriptional activity inhibition; RMG-I TPO-luciferase reporter, SteadyGlo, 24 h; inhibition, % at 12.6 µM; 1.2% of 360,000 active;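 active means mean replicate inhibition at least 60% with every replicate also reaching 60%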;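 further: luciferase light reporting Pax8 driven TPO promoter activity; plate controls were median of neutral control wells for no effect and mitoxantrone controls for full effect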
# HIV Env fusion: HIV envelope-mediated fusion inhibition; inhibition, % at 12.3 µM; 1.1% of 360,000 active; HeLa-JRFL Env/CEM21 cell fusion, luciferase;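 active means mean replicate inhibition score of at least 50 and every replicate individually at or above 50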;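 further: 0% = plate neutral controls and 100% = maraviroc near 300 nM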
# FN deposition inh: fibronectin deposition inhibition | AH1F fibroblasts, Alexa488-fibronectin deposition fluorescence, overnight | 0.086% of 350,000 active | inhibition, % at 12.6 µM;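 active means mean inhibition across replicates of 30% or more, regardless of how many single replicates reach that level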;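 further: positive control wells lacked labelled fibronectin entirely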
#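 material = AH1F fibroblast monolayer depositing Alexa488-labelled fibronectin into matrix | amount = 10000 AH1F cells/well | buffer or medium = DMEM plus 2% serum, read in PBS | incubation = 1 h cell adhesion before compound, then overnight fibronectin incubation | detection = fluorescence at 485 nm excitation, 525 nm emission | evaluation = percent inhibition as loss of matrix-bound fibronectin fluorescence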
# FGF22 binding: shifts melting point of recombinant human FGF22; recombinant FGF22 thermal shift, SYPRO orange fluorescence; percent of sucrose octasulfate shift, DMSO zero; AID 651658; activity (Tm shift, normalised), % at 9.99 µM; 1.5% of 340,000 active;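 active means mean Tm shift, scaled 0 neutral to 100 positive control, at about 1.3% or above, every replicate too, limit read from the data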
# Target sequence (Q9HCT0 whole entry, looked up): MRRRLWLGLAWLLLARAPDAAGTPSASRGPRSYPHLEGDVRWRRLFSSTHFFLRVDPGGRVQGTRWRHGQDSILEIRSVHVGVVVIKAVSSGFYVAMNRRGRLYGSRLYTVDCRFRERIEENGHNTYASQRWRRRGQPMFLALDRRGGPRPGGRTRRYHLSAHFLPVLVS
# PGC1a acetyl inh: PGC1a acetylation modulation, inhibitor mode; 0.17% of 350,000 active; AID 651687; inhibition, % at 15.6 µM; U2OS PGC1a acetylation, AlphaScreen anti-acetyl-lysine; with virally co-expressed GCN5 acetyltransferase;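 active means every replicate shows inhibition of at least 40%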;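 further: 0% = neutral control wells and 100% = positive control wells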
# EWS-Fli inh: blocks EWS/Fli oncoprotein-driven transcription | A673 NR0B1-luciferase reporter, viability-normalised | inhibition, % at 12.6 µM | 0.67% of 350,000 active | AID 651661;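 active means mean inhibition of at least 50% after viability correction, with every replicate also passing that limit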;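 further: firefly luciferase signal divided by Alamar Blue viability fluorescence both relative to DMSO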
# An asterisk follows results filed as active; i = inactive; ? = inconclusive; . = not tested or not shown; [ ] = dose if it differs, or a comment.
SMILES,PAX8 inh HTS,HIV Env fusion,FN deposition inh,FGF22 binding,PGC1a acetyl inh,EWS-Fli inh
O=C(Nc1ccccc1)N1CCc2scc[n+]2-c2ccccc21,112*,.,-1,0,.,4
N#C[C@H]1[C@H](c2ccc(C#Cc3ccccc3F)cc2)[C@@H](CO)N1C(=O)C1CC1,12,7[16.7 µM],6,0,-3,19
Cc1ccc(S(=O)(=O)N(C)C[C@H]2Oc3ccc(NC(=O)NC4CCCCC4)cc3CC(=O)N([C@@H](C)CO)C[C@H]2C)cc1,-8,.,.,0,-8,0
CO[C@H]1CN(C)C(=O)c2cc(NC(=O)Nc3cccc(Cl)c3)ccc2OC[C@@H](C)NC[C@@H]1C,5,11[16.7 µM],11,0,-10,-9
O=C(OCC(=O)N1CCN(Cc2ccccc2)CC1)c1ccc(Cl)cc1,-11,11,0,44*,-1,2
CC=Cc1ccc2n(c1=O)C[C@@H]1[C@@H](CO)[C@H](C(=O)NCCC)N(Cc3cccnc3)[C@H]21 (mixture of isomers),.,.,.,0,.,7
O=C(NCC[C@@H]1CC[C@H](NS(=O)(=O)c2cccc(F)c2)[C@H](CO)O1)C1CCC1,-3,-10[16.7 µM],.,0,-1,3
Cc1ccc(NC(=O)C2C(c3ccccc3)C2(Cl)Cl)c(C)c1 (stereo unspecified),12,-62,3,.,71*,.
Cc1noc(C)c1NC(=O)N[C@H]1CC[C@@H](CCNC(=O)C2CCCCC2)O[C@H]1CO,6,-12[16.7 µM],9,0,7,-5
C[C@@H]1CCCCO[C@@H](CN(C)C(=O)C2CCCCC2)[C@H](C)CN([C@H](C)CO)C(=O)c2cc(NC(=O)Nc3ccc(F)cc3)ccc2O1,86*,26[16.7 µM],.,0,-5,17
COc1cccc([C@@H](NC(=O)C(F)(F)F)[C@@H]2CCCC=C2c2ccccc2)c1,-11,6,6,0,.,-25
COc1ccc(-n2c(-c3ccc(Cl)cc3)c[n+]3c2CCCCC3)cc1,52,-7,5,.,-4,14
O=C(Nc1ccccc1)N1CCCCN2[C@H](CO)[C@H](c3ccc(-c4ccccc4F)cc3)[C@H]2C1,-6,.,5,-1,0,19
COc1cccc(NC(=O)CN(c2ccccc2OC)S(=O)(=O)c2cccs2)c1,-4,64*,2,0,-1,3
NC(=O)Nc1ccc(C(=O)OCC(=O)NCc2ccc3c(c2)OCO3)cc1,-10,-2,11,0,-2,-1
COc1cc2c3c(c1OC)C1(C=CC(=O)C=C1)CC3N(C(=O)CCC(=O)O)CC2 (stereo unspecified),10,12,9,0,.,3
CNC(=S)N(CCc1c(C)[nH]c2ccc(F)cc12)Cc1ccco1,20,3,-8,0,6,2
Cc1cccc([C@@H]2[C@@H]3C(=O)N(Cc4ccccc4)C(=O)[C@@H]3[C@]3(Cc4ccccc4)C(=O)N(c4ccc(C(F)(F)F)cc4)C(=O)N23)c1,18,64*,.,0,.,1
O=C(NCCCN1CCC(Cc2ccccc2)CC1)C1CC(=O)N(C2CCCCCC2)C1 (stereo unspecified),.,55*,.,.,-4,.
N#Cc1cccc(-c2ccc(C3[C@@H]4CN(Cc5cocn5)C[C@H]3N4)cc2)c1 (stereo partly specified),14,.,8,.,0,-7
COc1cccc(NC(=O)c2nc(S(C)(=O)=O)ncc2Cl)c1,11,-7,5,0,.,59*
Cc1ccc(S(=O)(=O)c2c(N)n(CCC(C)C)c3nc4ccccc4nc23)cc1,.,81*,-1,.,-10,.
O=S1(=O)c2ccc(Br)cc2N2CC[C@H](C2)N1Cc1ccc(Cl)cc1,27,.,4,0,.,66*
O=C(COc1ccc(F)cc1)Nc1nc(-c2ccccn2)cs1,33,36,6,0,4,22
C=CCn1cc(/C=C/c2cc[n+](C)cc2)c2ccccc21,93*,?,-7,0,.,25
SMILES,PAX8 inh HTS,HIV Env fusion,FN deposition inh,FGF22 binding,PGC1a acetyl inh,EWS-Fli inh
CC(C)NC(=O)N(C)C[C@@H]1Oc2ccc(NS(=O)(=O)c3ccc(Cl)cc3)cc2C(=O)N([C@H](C)CO)C[C@H]1C,11,.,-1,0,0,2
C[C@H]1CN([C@@H](C)CO)C(=O)Cc2cc(NC(=O)Nc3ccc(C(F)(F)F)cc3)ccc2O[C@H]1CN(C)Cc1ccc(C(F)(F)F)cc1,5,-2[16.7 µM],.,0,-2,4
C[C@H]1CCCCO[C@@H](CN(C)Cc2ccc(Cl)c(Cl)c2)[C@@H](C)CN([C@@H](C)CO)C(=O)c2cc(NC(=O)Nc3ccc(C(F)(F)F)cc3)ccc2O1,83*,51[16.7 µM],.,0,0,-1
O=C(Cc1ccccc1)Nc1ncnc2c1C(c1ccccc1)c1c(ccc3ccccc13)O2 (stereo unspecified),?,68*,-5,0,.,17
CC1=C(C(=O)OC(C)C)C(c2cn(-c3ccccc3)nc2-c2cccs2)NC(=O)N1 (stereo unspecified),5,15,10,44*,.,0
O=C(Nc1ccccc1)c1cc2n(n1)C(C(F)(F)F)CC(C1CC1)N2 (stereo unspecified),-63,-36,-9,43*,.,-22
O=C(C1=C(c2ccccc2)C(=O)c2ccccc2C1=O)c1ccccc1,78*,155*,28,0,.,61*
O=C([C@@H]1[C@@H](CO)[C@@H]2Cn3c(ccc(C4=CCCCC4)c3=O)[C@@H]2N1Cc1nccs1)N1CCOCC1,.,.,.,0,.,3
O=c1c2cc(N3CCOCC3)ccc2[nH]c(=S)n1CCCN1CCCCCC1,.,-27,5,.,.,.
CC(C)CCOP(=O)(c1ccc(N(C)C)cc1)C(O)c1c(Cl)cccc1Cl (stereo unspecified),-4,75*,-4,0,-9,17
NC(=O)c1cc([N+](=O)[O-])ccc1NCc1ccc(N)cc1,35,71*,5,0,.,74*
CC1Cc2ccccc2N1C(=O)CNCCCN(C)C (stereo unspecified),.,.,.,.,12,.
C[C@@H]1CN([C@@H](C)CO)S(=O)(=O)c2ccc(-c3ccccc3)cc2O[C@H]1CN(C)C,9,-13[16.7 µM],.,0,-11,-12
O=C(C[C@H]1C[C@@H]2c3cc(NS(=O)(=O)c4ccc(F)cc4)ccc3O[C@@H]2[C@H](CO)O1)NCc1ccc(Oc2ccccc2)cc1,34,25[16.7 µM],.,-2,1,25
O=C(NCC[C@@H]1CC[C@H](NS(=O)(=O)c2ccc(F)cc2)[C@@H](CO)O1)c1ccccc1F,.,.,.,.,-9,2
COc1ccc(NC(=O)Nc2ccc3c(c2)C(=O)N([C@H](C)CO)C[C@H](C)[C@H](CN(C)Cc2ccc(Cl)c(Cl)c2)OCCCC[C@@H](C)O3)cc1,15,-39[16.7 µM],.,0,-4,-9
COc1cc2oc(=O)cc(-c3ccc(-c4ccc(N(C)C)cc4)cc3)c2c(OC)c1OC,-40,22,-5,0,15,-12
COC(=O)/C(=C\Nc1ccc(Cl)cc1Cl)NC(=O)c1ccc(OC)cc1,17,-207,0,0,-19,53*
O=C(C[C@@H]1CC[C@@H]2[C@H](COC[C@@H](O)CN2Cc2nccs2)O1)NCc1ccccc1F,-7,.,5,0,4,0
